Activity calls are given as the source filed them. The rule behind the calls is not given here.
What was measured:
[1] = Half life in ICR mouse at 5 mg/kg, ip by LC-MS/MS analysis; type: ADME, organism-based; conditions: in vivo
In short: (§1)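 Male ICR mice, 7 weeks old. Single dose of 5 mg/kg IV or IP in 5% DMSO, 52% PEG400, 3% Tween 80 in water, or 30 mg/kg PO in 20% PEG400 and 3% Tween 80 in water. Retro-orbital blood sampled over time. Plasma protein-precipitated with acetonitrile (1:10) and analysed by LC-MS/MS. Parameters from noncompartmental analysis of mean data, n = 3.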

[2] = biological target: T1, Protein cereblon/Androgen receptor (Homo sapiens, UniProt P10275+Q96SW2); experiment: Protac activity at CRBN/AR in human LNCaP cells assessed as AR degradation at 1 uM after 4 hrs by Western blotting analysis relative to control; type: cell-based
In short: (§2)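 LNCaP (IMDM) or 22RV1 (RPMI 1640) cells with 10% FBS at 37 °C, 5% CO2, treated with DMSO vehicle as control. Cells lysed in RIPA buffer (50 mM Tris-HCl pH 7.5, 150 mM NaCl, 1% Triton X-100, 0.1% SDS, 0.5% deoxycholate, protease inhibitors). Protein quantified by Bradford assay. Immunoblotted for AR with tubulin as loading control, HRP chemiluminescence detection.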
Target sequence in this assay (P10275 whole entry, looked up): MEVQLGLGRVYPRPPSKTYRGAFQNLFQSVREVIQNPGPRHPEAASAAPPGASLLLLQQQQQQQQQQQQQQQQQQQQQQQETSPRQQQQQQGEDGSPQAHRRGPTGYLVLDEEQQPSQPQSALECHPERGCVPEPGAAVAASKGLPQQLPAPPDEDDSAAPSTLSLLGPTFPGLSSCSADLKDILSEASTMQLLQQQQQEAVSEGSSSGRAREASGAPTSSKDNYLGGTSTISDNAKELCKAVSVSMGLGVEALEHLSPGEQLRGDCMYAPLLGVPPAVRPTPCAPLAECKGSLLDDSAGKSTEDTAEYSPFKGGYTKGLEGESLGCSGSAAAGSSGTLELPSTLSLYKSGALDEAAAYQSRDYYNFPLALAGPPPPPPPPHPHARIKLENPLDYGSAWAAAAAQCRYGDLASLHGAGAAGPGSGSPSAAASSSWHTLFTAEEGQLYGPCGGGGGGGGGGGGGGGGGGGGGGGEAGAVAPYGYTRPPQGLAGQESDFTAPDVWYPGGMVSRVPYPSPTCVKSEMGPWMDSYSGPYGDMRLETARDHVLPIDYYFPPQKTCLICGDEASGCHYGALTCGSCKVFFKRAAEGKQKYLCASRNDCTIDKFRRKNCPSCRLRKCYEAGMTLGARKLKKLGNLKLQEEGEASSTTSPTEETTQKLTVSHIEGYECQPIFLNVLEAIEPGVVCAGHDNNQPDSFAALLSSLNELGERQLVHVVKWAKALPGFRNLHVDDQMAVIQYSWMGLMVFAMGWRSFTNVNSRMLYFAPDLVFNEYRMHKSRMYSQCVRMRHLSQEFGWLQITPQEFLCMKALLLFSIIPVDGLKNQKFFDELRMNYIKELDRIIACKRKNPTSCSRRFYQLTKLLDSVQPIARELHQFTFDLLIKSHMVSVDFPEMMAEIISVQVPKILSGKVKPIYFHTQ
Target sequence in this assay (Q96SW2 whole entry, looked up): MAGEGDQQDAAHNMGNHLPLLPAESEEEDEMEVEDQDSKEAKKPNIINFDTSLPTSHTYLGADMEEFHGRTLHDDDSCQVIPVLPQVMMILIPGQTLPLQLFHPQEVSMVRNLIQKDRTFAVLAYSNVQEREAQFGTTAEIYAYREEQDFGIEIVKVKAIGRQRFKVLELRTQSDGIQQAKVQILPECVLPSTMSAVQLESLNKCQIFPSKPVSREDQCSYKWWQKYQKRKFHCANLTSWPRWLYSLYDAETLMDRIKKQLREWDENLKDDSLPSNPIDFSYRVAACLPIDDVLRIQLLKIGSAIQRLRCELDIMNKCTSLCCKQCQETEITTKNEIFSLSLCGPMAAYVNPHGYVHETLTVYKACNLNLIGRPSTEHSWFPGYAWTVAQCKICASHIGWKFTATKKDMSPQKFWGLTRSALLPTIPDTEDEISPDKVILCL

[3] = biological target: T1, Protein cereblon/Androgen receptor; experiment: Protac activity at CRBN/AR in human LNCaP cells assessed as AR degradation at 1 uM pretreated with protease inhibitor bortezomib by Western blotting analysis; type: cell-based; in short: as §2
Target sequence in this assay (P10275 whole entry, looked up): as the sequence (P10275 whole entry, looked up) above
Target sequence in this assay (Q96SW2 whole entry, looked up): as the sequence (Q96SW2 whole entry, looked up) above

[4] = biological target: T1, Protein cereblon/Androgen receptor; experiment: Protac activity at CRBN/AR in human LNCaP cells assessed as AR degradation at 10 uM by Western blotting analysis relative to control; type: cell-based; in short: as §2
Target sequence in this assay (P10275 whole entry, looked up): as the sequence (P10275 whole entry, looked up) above
Target sequence in this assay (Q96SW2 whole entry, looked up): as the sequence (Q96SW2 whole entry, looked up) above

[5] = test system: VCaP; experiment: Antitumor activity against human VCaP cells xenografted in SCID mouse assessed as reduction in tumor growth at 30 mg/kg, ip administered once daily for 10 days and measured every 1 to 3 days post treatment by caliper method; type: functional, organism-based; conditions: time 10.0 day
In short: (§3)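 Male SCID mice (C.B-17/IcrCrj-scid) implanted subcutaneously in the right flank with 1.5×10⁷ VCaP cells mixed 1:1 with Matrigel. At about 130 mm³, mice dosed IP once daily for 10 days, vehicle 20% PEG400 + 3% Tween 80 in PBS. Tumours measured by caliper, volume = length × width² × 0.5. Body weight tracked alongside; Mann-Whitney U test, α = 0.01.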

[6] = biological target: T1, Protein cereblon/Androgen receptor; experiment: Protac activity at CRBN/AR in human LNCaP cells assessed as AR degradation at 0.1 uM by western blotting analysis relative to control; type: cell-based; in short: as §2
Target sequence in this assay (P10275 whole entry, looked up): as the sequence (P10275 whole entry, looked up) above
Target sequence in this assay (Q96SW2 whole entry, looked up): as the sequence (Q96SW2 whole entry, looked up) above

[7] = biological target: T1, Protein cereblon/Androgen receptor; experiment: Protac activity at CRBN/AR in human LNCaP cells assessed as AR degradation at 1 uM by Western blotting analysis relative to control; type: cell-based; in short: as §2
Target sequence in this assay (P10275 whole entry, looked up): as the sequence (P10275 whole entry, looked up) above
Target sequence in this assay (Q96SW2 whole entry, looked up): as the sequence (Q96SW2 whole entry, looked up) above

[8] = Tmax in ICR mouse at 30 mg/kg, po by LC-MS/MS analysis; type: ADME, organism-based; conditions: in vivo; in short: as §1
[9] = Toxicity in SCID mouse xenografted with human VCaP cells assessed as loss of body weight at 30 mg/kg, ip administered once daily for 10 days and measured every 1 to 3 days post treatment; type: organism-based; conditions: in vivo, 240 h, time 10 day; in short: as §3
[10] = Half life in ICR mouse at 5 mg/kg, iv by LC-MS/MS analysis; type: ADME, organism-based; conditions: in vivo; in short: as §1
[11] = test system: LNCaP; experiment: Antiproliferative activity against human LNCaP cells assessed as reduction in cell viability after 6 days by CellTiter-Glo assay; type: functional; conditions: 144 h, time 6 day
In short: (§4)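 LNCaP seeded at 1.5 × 10³ and VCaP at 4 × 10³ cells per well in 96-well plates. Cells grown in IMDM with 10% FBS and antibiotic-antimycotic at 37 °C, 5% CO2, with DMSO as vehicle. IC50 from nonlinear regression of log(inhibitor) versus response.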

[12] = biological target: T1, Protein cereblon/Androgen receptor; experiment: Protac activity at CRBN/AR in human 22RV1 cells assessed as maximum degradation of AR-V7 splice variant at 10 uM by Western blotting analysis relative to control; type: cell-based; in short: as §2
Target sequence in this assay (P10275 whole entry, looked up): as the sequence (P10275 whole entry, looked up) above
Target sequence in this assay (Q96SW2 whole entry, looked up): as the sequence (Q96SW2 whole entry, looked up) above

[13] = test system: VCaP; experiment: Antiproliferative activity against human VCaP cells assessed as reduction in cell viability after 6 days by CellTiter-Glo assay; type: functional; conditions: 144 h, time 6 day; in short: as §4
[14] = Cmax in ICR mouse at 30 mg/kg, po by LC-MS/MS analysis; type: ADME, organism-based; parameters: route oral, dose 30 mg/kg; conditions: in vivo; in short: as §1
[15] = Tmax in ICR mouse at 5 mg/kg, ip by LC-MS/MS analysis; type: ADME, organism-based; conditions: in vivo; in short: as §1
[16] = AUCt in ICR mouse at 5 mg/kg, ip by LC-MS/MS analysis; type: ADME, organism-based; parameters: dose 5 mg/kg; conditions: in vivo; in short: as §1
[17] = biological target: T1, Protein cereblon/Androgen receptor; experiment: Protac activity at CRBN/AR in human 22RV1 cells assessed as maximum degradation of AR at 1 uM by Western blotting analysis relative to control; type: cell-based; in short: as §2
[18] = AUCt in ICR mouse at 5 mg/kg, iv by LC-MS/MS analysis; type: ADME, organism-based; parameters: dose 5 mg/kg; conditions: in vivo; in short: as §1
[19] = biological target: T1, Protein cereblon/Androgen receptor; experiment: Protac activity at CRBN/AR in human LNCaP cells assessed as AR degradation at 1 uM pretreated with neddylation inhibitor MLN4924 by Western blotting analysis; type: cell-based; in short: as §2
[20] = biological target: T1, Protein cereblon/Androgen receptor; experiment: Protac activity at CRBN/AR in human LNCaP cells assessed as maximum degradation of AR by Western blotting analysis relative to control; type: cell-based; conditions: time 24.0 hrs; in short: as §2
[21] = Metabolic stability in mouse liver microsomes assessed as compound remaining at 1 uM after 30 mins in presence of NADPH-regenerating system; type: ADME, Microsome; conditions: read-out: Stabilty
In short: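 Mouse liver microsomes at 0.5 mg protein/mL in 100 mM PBS, pH 7.4. Reaction started with NADPH-regenerating solution (1.3 mM NADP+, 3.3 mM glucose-6-phosphate, 0.4 U/mL G6PDH, 3.3 mM MgCl2). Incubated 30 min at 37 °C, stopped with ice-cold acetonitrile, centrifuged. Percent remaining reported as mean ± SD, n = 3.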

[22] = Cmax in ICR mouse at 5 mg/kg, ip by LC-MS/MS analysis; type: ADME, organism-based; parameters: route intraperitoneal, dose 5 mg/kg; conditions: in vivo; in short: as §1
[23] = AUCt in ICR mouse at 30 mg/kg, po by LC-MS/MS analysis; type: ADME, organism-based; parameters: dose 30 mg/kg; conditions: in vivo; in short: as §1
[24] = biological target: T1, Protein cereblon/Androgen receptor; experiment: Protac activity at CRBN/AR in human LNCaP cells assessed as AR degradation after 24 hrs by Western blotting analysis; type: cell-based; in short: as §2
Target sequence in this assay (P10275 whole entry): as the sequence (P10275 whole entry, looked up) above
Target sequence in this assay (Q96SW2 whole entry): as the sequence (Q96SW2 whole entry, looked up) above

[25] = Half life in ICR mouse at 30 mg/kg, po by LC-MS/MS analysis; type: ADME, organism-based; conditions: in vivo, 30 mg/kg; in short: as §1
[26] = biological target: T1, Protein cereblon/Androgen receptor; experiment: Protac activity at CRBN/AR in human LNCaP cells assessed as AR degradation at 0.1 to 10 uM Western blotting analysis relative to control; type: cell-based; conditions: dose 0.1-10 µM; in short: as §2

t1/2 [1]	Activity [4]	Activity [6]	Activity [7]	half-life [10]	Tmax [15]	AUCt [16]	AUC(0-t) [18]	remaining at 0.5 h, 1 µM [21]	Cmax [22]	SMILES	CC50 [11]	CC50 [13]	also measured
4.41 h	95%	85%	93%	8.28 h	0.03 h	1720 ng·h/mL	20700 ng·h/mL	96%	2780 ng/mL	CC1(C)[C@H](NC(=O)c2ccc(N3CCN(C4CC5(CCN(C(=O)C6CCN(c7ccc8nnn(C9CCC(=O)NC9=O)c(=O)c8c7)CC6)CC5)C4)CC3)cc2)C(C)(C)[C@H]1Oc1ccc(C#N)c(Cl)c1 (stereo partly specified)	98 nM	44 nM	Activity [2]: 80%; Activity [3]: inactive; Activity [5]: Active; Tmax ([8]; ICR, read-out: Tmax): 4 h; Activity [9]: Non-Toxic; Activity [12]: 34%; Cmax ([14]; ICR, read-out: Cmax): 110 ng/mL; Activity [17]: 85%; Activity [19]: inactive; Activity [20]: 93%; AUC(0-t) ([23]; ICR): 530 ng·h/mL; DC50 [24]: 12.5 nM
4.82 h	83%	96%	96%	4.48 h	2 h	24200 ng·h/mL	24100 ng·h/mL	92.8%	5540 ng/mL	CC1(C)[C@H](NC(=O)c2ccc(N3CCN(CC4CCN(C(=O)C5CN(c6ccc7nnn(C8CCC(=O)NC8=O)c(=O)c7c6)C5)CC4)CC3)cc2)C(C)(C)[C@H]1Oc1ccc(C#N)c(Cl)c1 (stereo partly specified)	89 nM	38 nM	Tmax ([8]; 30 mg/kg): 0.67 h; t1/2 [25]: 26.7 h; Cmax [14]: 50 ng/mL; AUCt [23]: 440 ng·h/mL
										CN1C(=O)CCC(n2nnc3ccc(N4CCC(C(=O)N5CCC6(CC5)CC(N5CCN(c7ccc(C(=O)N[C@H]8C(C)(C)[C@H](Oc9ccc(C#N)c(Cl)c9)C8(C)C)cc7)CC5)C6)CC4)cc3c2=O)C1=O (stereo partly specified)			Activity [26]: inactive

From ChEMBL document CHEMBL4706590, “Design and characterization of cereblon-mediated androgen receptor proteolysis-targeting chimeras” (Eur J Med Chem, 2020)
